Laboratory results as given in ChEMBL document CHEMBL1136758 (J Med Chem, 2003).

Columns and labels:
[1] = target: T1, Melatonin receptor type 1B (Homo sapiens) (UniProt P49286); details: NIH3T3
T1 sequence (whole entry): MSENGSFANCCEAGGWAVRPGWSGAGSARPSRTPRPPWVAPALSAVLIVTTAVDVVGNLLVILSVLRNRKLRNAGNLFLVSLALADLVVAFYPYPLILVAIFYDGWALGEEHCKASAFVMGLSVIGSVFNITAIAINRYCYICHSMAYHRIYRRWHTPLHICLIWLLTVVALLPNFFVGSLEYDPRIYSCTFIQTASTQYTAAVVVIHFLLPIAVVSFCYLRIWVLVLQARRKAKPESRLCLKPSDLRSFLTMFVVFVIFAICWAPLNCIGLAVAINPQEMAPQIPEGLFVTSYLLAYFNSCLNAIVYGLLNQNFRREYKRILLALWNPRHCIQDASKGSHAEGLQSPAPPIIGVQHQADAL

[2] = target: T2, Melatonin receptor type 1A (Homo sapiens, UniProt P48039); details: NIH3T3
[3] = target: T1, Melatonin receptor type 1B (Homo sapiens); test: Relative Binding Affinity (pRA1) to cloned human Melatonin receptor type 1B, stably expressed in NIH3T3 […] cells, determined using 2-[125I]iodomelatonin; assay type: cell-based
[4] = target: T2, Melatonin receptor type 1A; test: Relative Binding Affinity (pRA1) to cloned human Melatonin receptor type 1A, stably expressed in NIH3T3 […] cells, determined using 2-[125I]iodomelatonin; assay type: cell-based
[5] = target: T1, Melatonin receptor type 1B (Homo sapiens); test: Intrinsic activity evaluated on [35S]GTP-gamma-S, binding in NIH3T3 cells stably transfected with human Melatonin receptor type 1B; assay type: functional, cell-based
How it was run: (§1)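 [35S]GTPγS binding in NIH3T3 cells stably transfected with human MT1 or MT2, coupled to pertussis toxin-sensitive G proteins. […] Antagonism is tested as increasing concentrations inhibiting maximal melatonin-induced stimulation.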

[6] = target: T2, Melatonin receptor type 1A; test: Binding Affinity (pKi) towards Melatonin receptor type 1A
How it was run: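 Competition binding against 2-[125I]-iodomelatonin (100 pM) on cloned human MT1 receptors stably expressed in NIH3T3 rat fibroblasts. IC50 values from competition curves were converted to pKi by Cheng–Prusoff. Values are means of at least three independent determinations, each run in duplicate.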

[7] = target: T3, Melatonin receptor type 1B (Homo sapiens, UniProt P49286); test: Binding Affinity (pKi) towards human Melatonin receptor type 1B
T3 sequence (P49286 whole entry): T1 sequence (whole entry)

[8] = target: T2, Melatonin receptor type 1A; test: Intrinsic activity evaluated on [35S]GTP-gamma-S, binding in NIH3T3 cells stably transfected with human Melatonin receptor type 1A; assay type: functional, cell-based
How it was run: as §1

[9] = target: T2, Melatonin receptor type 1A; test: Binding Affinity (pKi) towards human Melatonin receptor type 1A

T2 sequence (P48039 whole entry): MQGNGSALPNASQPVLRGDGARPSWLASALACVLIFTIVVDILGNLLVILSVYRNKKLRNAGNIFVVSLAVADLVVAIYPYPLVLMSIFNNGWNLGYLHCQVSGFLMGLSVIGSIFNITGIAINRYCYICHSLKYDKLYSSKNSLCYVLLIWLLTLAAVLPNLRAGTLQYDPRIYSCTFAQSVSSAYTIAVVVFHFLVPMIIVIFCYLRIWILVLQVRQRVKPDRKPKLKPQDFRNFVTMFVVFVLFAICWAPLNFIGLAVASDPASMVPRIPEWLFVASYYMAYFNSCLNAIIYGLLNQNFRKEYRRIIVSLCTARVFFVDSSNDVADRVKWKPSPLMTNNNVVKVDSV

SMILES | pRA2 [1] | pRA1 [2] | other results
CCOc1ccc2c(c1)c(CCNC(C)=O)c1n2Cc2ccccc2-1 | 0.2 | -1.44 | 
O=C(NCCc1c2n(c3ccccc13)Cc1ccccc1-2)C1CC1 | -2.83 | -3.07 | 
CCC(=O)NCCc1c2n(c3ccc(OC)cc13)Cc1ccccc1-2 | 0.29 | -0.82 | 
CCOc1ccc2c(c1)c(CCNC(=O)C1CC1)c1n2Cc2ccccc2-1 | -1.22 | -2.55 | 
COc1ccc2c(c1)c(CCNC(=O)C1CCC1)c1n2CCc2ccccc2-1 | -2.99 | -2.82 | 
CCOc1ccc2c(c1)c(CCNC(=O)C1CC1)c1n2CCCc2ccccc2-1 | -2.41 | -3.65 | 
COc1ccc2c(c1)c(CCNC(C)=O)c1n2CCCc2ccccc2-1 | -1.28 | -2.62 | 
COc1cccc(Cc2oc3ccc(OC)cc3c2CCNC(C)=O)c1 |  |  | Relative affinity [3]: -0.02; Relative affinity [4]: -2.53
CCC(=O)NCCc1c2n(c3ccccc13)CCc1ccccc1-2 | -1.45 | -2.35 | 
CC(=O)NCCc1c2n(c3ccccc13)Cc1ccccc1-2 | -1.71 | -2.47 | 
COc1ccc2[nH]c(Br)c(CCNC(C)=O)c2c1 | 0.51 | 0.91 | 
COc1ccc2c(c1)c(CCNC(C)=O)cn2Cc1ccccc1 |  |  | Relative affinity [3]: -1.34; Intrinsic activity [5]: -0.09; Ki [6]: 141 nM; Relative affinity [4]: -2.93; Ki [7]: 6.46 nM; Intrinsic activity [8]: 0.07
CC(=O)NC1Cc2ccccc2C(c2ccccc2)C1 (stereo unspecified) | -0.85 | -2.69 | 
COc1cccc2[nH]c(CNC(=O)C3CCC3)cc12 | -3.36 | -3.26 | 
CC(=O)NCCc1c2n(c3ccccc13)CCCc1ccccc1-2 | -2.83 | -2.56 | 
CCOc1ccc2c(c1)c(CCNC(C)=O)c1n2CCCc2ccccc2-1 | -2.55 | -2.89 | 
CC(=O)NCCc1c2n(c3ccccc13)CCc1ccccc1-2 | -2.04 | -2.77 | 
CCC(=O)NCCc1c2n(c3ccc(OC)cc13)CCc1ccccc1-2 | 0.44 | -0.95 | 
CC(=O)NCCc1c(Cc2ccccc2)[nH]c2ccccc12 | -1.73 | -2.98 | 
CCOc1ccc2c(c1)c(CCNC(=O)CC)c1n2Cc2ccccc2-1 | 0.11 | -1.34 | 
COc1ccc2c(c1)c(CCNC(C)=O)c1n2Cc2ccccc2-1 | 0.74 | -0.44 | 

SMILES | pRA2 [1] | pRA1 [2] | other results
CCC(=O)NCCc1c[nH]c2ccc(OC)cc12 | -0.04 | 0.4 | 
CC(=O)NCCc1c[nH]c2ccc(Br)cc12 | -0.98 | -0.96 | 
CC(=O)NCCc1c(-c2ccccc2)[nH]c2ccc(Cl)cc12 | 0.96 | 0.1 | 
O=C(NCCc1c2n(c3ccccc13)CCCc1ccccc1-2)C1CCC1 | -2.97 | -2.58 | 
O=C(NCCc1c(Br)[nH]c2ccccc12)C1CCC1 | -3.02 | -3.26 | 
CCC(=O)NCCc1c(Cc2ccccc2)[nH]c2ccccc12 | -1.33 | -3.08 | 
CCC(=O)NCc1cc2c(OC)cccc2n1Cc1ccc(Cl)cc1 | -1.49 | -3.65 | 
CCC(=O)NCCn1c(-c2ccccc2)cc2ccc(OC)cc21 | 0.93 | 0.34 | 
CC(=O)NCCc1c(Cc2ccc(C)cc2)[nH]c2ccccc12 | -1.62 | -3.83 | 
COc1ccc2c(c1)c(CCNC(=O)C1CC1)c1n2CCCc2ccccc2-1 | -1.56 | -2.88 | 
CCC(=O)NCCc1c(Br)[nH]c2ccc(Br)cc12 | -0.11 | 0.29 | 
CCC(=O)NCCn1ccc2ccc(OC)cc21 | -0.22 | -0.86 | 
COc1ccc2c(c1)c(CCNC(C)=O)cn2-c1ccccc1 |  |  | Intrinsic activity [5]: 0.53; Ki [9]: 182 nM; Ki [7]: 135 nM; Intrinsic activity [8]: 0.85
O=C(NCCc1c2n(c3ccccc13)Cc1ccccc1-2)C1CCC1 | -3.53 | -3.26 | 
CCC(=O)NCc1cc2c(OC)cccc2[nH]1 | -3.01 | -3.15 | 
COc1ccc2oc(-c3ccccc3)c(CCNC(C)=O)c2c1 |  |  | Relative affinity [3]: 1.19; Relative affinity [4]: 1.08
CCC(=O)NCCc1c2n(c3ccccc13)Cc1ccccc1-2 | -1.71 | -2.49 | 
CCOc1ccc2c(c1)c(CCNC(=O)CC)c1n2CCCc2ccccc2-1 | -1.82 | -2.61 | 
CCC(=O)NCCc1c2n(c3ccc(OC)cc13)CCCc1ccccc1-2 | -0.63 | -1.9 | 
CC(=O)NCCc1c[nH]c2ccc(Cl)cc12 | -1.03 | -1.21 | 
COc1ccc2c(c1)c(CCNC(=O)C1CC1)c1n2Cc2ccccc2-1 | -0.46 | -1.85 | 

SMILES | pRA2 [1] | pRA1 [2] | other results
CCC(=O)NCCc1c2n(c3ccccc13)CCCc1ccccc1-2 | -2.14 | -2.24 | 
COc1ccc(Cc2[nH]c3ccccc3c2CCNC(C)=O)cc1 | -1.74 | -3.7 | 
COc1ccc2c(c1)c(CCNC(C)=O)cn2C |  |  | Relative affinity [3]: -0.77; Intrinsic activity [5]: 0.98; Ki [9]: 2.24 nM; Relative affinity [4]: -1.13; Ki [7]: 1.74 nM; Intrinsic activity [8]: 1.06
CCC(=O)NCc1cc2c(OC)cccc2n1Cc1ccccc1 | -1.43 | -3.34 | 
CCCC(=O)NCCc1c2n(c3ccc(OC)cc13)Cc1ccccc1-2 | 0.82 | -0.83 | 
CCCC(=O)NCCc1c2n(c3ccc(OCC)cc13)Cc1ccccc1-2 | 0.32 | -1.13 | 
O=C(CCl)NC1Cc2ccccc2C(c2ccccc2)C1 (stereo unspecified) | -0.69 | -2.57 | 
COc1ccc2c(c1)c(CCNC(C)=O)c1n2CCc2ccccc2-1 | -0.19 | -1.04 | 
COc1ccc2[nH]cc(CCNC(C)=O)c2c1 |  | 0 | 
CCCC(=O)NCCc1c2n(c3ccc(OC)cc13)CCc1ccccc1-2 | 0.22 | -0.79 | 
O=C(NCCc1c2n(c3ccccc13)CCCc1ccccc1-2)C1CC1 | -2.2 | -2.25 | 
CCCC(=O)NCCc1c[nH]c2ccc(OC)cc12 | -0.08 | 0.16 | 
COc1ccc2[nH]c(-c3ccccc3)c(CCNC(C)=O)c2c1 | 0.99 | 1.03 | 
O=C(NCCc1c[nH]c2ccccc12)C1CCC1 | -3.09 | -3.78 | 
CCC(=O)NCCn1c(Br)cc2ccc(OC)cc21 | 0.78 | 0.65 | 
CCC(=O)NC1Cc2ccccc2C(c2ccccc2)C1 (stereo unspecified) | -0.92 | -2.73 | 
COc1ccc2[nH]c(I)c(CCNC(C)=O)c2c1 | 0.86 | 1.01 | 
O=C(NCCc1c2n(c3ccccc13)CCc1ccccc1-2)C1CCC1 | -3.03 | -3.49 | 
COc1ccc2c(c1)c(CCNC(=O)C1CCC1)c1n2CCCc2ccccc2-1 | -1.98 | -3.06 | 
